Test results as given in ChEMBL document CHEMBL1139935, “Discovery of novel indazole-linked triazoles as antifungal agents” (2007).
In brackets after ≈: the same amount, converted by molar mass.

Tests used:
Candida albicans [1] = experiment: Antifungal activity against Candida albicans ATCC 36082 by broth microdilution assay; type: functional
Cryptococcus neoformans = experiment: Antifungal activity against Cryptococcus neoformans ATCC 24065 by broth microdilution assay
Aspergillus niger = experiment: Antifungal activity against Aspergillus niger ATCC 9042 by broth microdilution assay; type: functional
Candida tropicalis = experiment: Antifungal activity against Candida tropicalis ATCC 750 by broth microdilution assay; type: functional
Aspergillus terreus = experiment: Antifungal activity against Aspergillus terreus ATCC 28301 by broth microdilution assay; type: functional
Clavispora lusitaniae = experiment: Antifungal activity against Candida lusitaniae ATCC 42720 by broth microdilution assay; type: functional
Aspergillus fumigatus = experiment: Antifungal activity against Aspergillus fumigatus ATCC 16424 by broth microdilution assay; type: functional
Pichia kudriavzevii = experiment: Antifungal activity against Candida krusei ATCC 6528 by broth microdilution assay; type: functional
Candida parapsilosis = experiment: Antifungal activity against Candida parapsilosis ATCC 21019 by broth microdilution assay; type: functional; details: Lodderomyces parapsilosis
Nakaseomyces glabratus = experiment: Antifungal activity against Candida glabrata ATCC 34138 by broth microdilution assay; type: functional
Aspergillus flavus = experiment: Antifungal activity against Aspergillus flavus ATCC MYA-1004 by broth microdilution assay; type: functional
Candida albicans [2] = experiment: Antifungal activity against systemic Candida albicans ATCC 36082 infection model in ICR mouse assessed as survival at 20 mg/kg, po; type: functional
Procedure, shortened: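 C. albicans ATCC 36082 given systemically, about 5 × 10⁵ cells per animal. Oral dosing at 20 mg/kg once daily started 2 h post-infection and continued for 7 consecutive days. Read-out was mean survival days, compared against an untreated infected control group.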

HepG2 = experiment: Cytotoxicity against human HepG2 cells by neutral red uptake assay; type: functional
Procedure, shortened: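 Human hepatoma HepG2 cells; neutral red uptake read-out following a previously described protocol; the value is the CC50 (concentration giving half-maximal cytotoxicity); ketoconazole served as reference agent.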

Row | Structure (SMILES) | MIC80 (Candida albicans [1]) [µg/mL] | MIC80 (Cryptococcus neoformans) [µg/mL] | MIC80 (Aspergillus niger) [µg/mL] | MIC80 (Candida tropicalis) [µg/mL] | MIC80 (Aspergillus terreus) [µg/mL] | MIC80 (Clavispora lusitaniae) [µg/mL] | MIC80 (Aspergillus fumigatus) [µg/mL] | MIC80 (Pichia kudriavzevii) [µg/mL] | MIC80 (Candida parapsilosis) [µg/mL] | MIC80 (Nakaseomyces glabratus) [µg/mL] | MIC80 (Aspergillus flavus) [µg/mL] | Survival (Candida albicans [2]) [days] | CC50 (HepG2) [µM]
1 | NN(Cc1ccccc1)C[C@](O)(Cn1cncn1)c1ccc(F)cc1F | 1 (≈ 2.78 µM) | – | – | – | – | – | – | – | – | – | – | – | –
2 | C[C@@H](n1nc(-c2ccccc2)c2cc([N+](=O)[O-])ccc21)[C@](O)(Cn1cncn1)c1ccc(F)cc1F | 2 (≈ 4.08 µM) | – | – | – | – | – | – | – | – | – | – | – | –
3 | CCc1nn([C@H](C)[C@](O)(Cn2cncn2)c2ccc(F)cc2F)c2ccc(F)cc12 | ≤ 0.015 | 0.125 (≈ 0.301 µM) | > 16 | 2 (≈ 4.81 µM) | > 16 | 0.063 (≈ 0.152 µM) | 16 (≈ 38.5 µM) | 2 (≈ 4.81 µM) | 0.125 (≈ 0.301 µM) | 4 (≈ 9.63 µM) | > 16 | – | –
4 | Cc1nn([C@H](C)[C@](O)(Cn2cncn2)c2ccc(F)cc2F)c2cc(F)ccc12 | 0.031 (≈ 0.0772 µM) | 0.5 (≈ 1.25 µM) | > 16 | > 8 | > 16 | 0.25 (≈ 0.623 µM) | 16 (≈ 39.9 µM) | 8 (≈ 19.9 µM) | 0.5 (≈ 1.25 µM) | > 8 | > 16 | – | –
5 | C[C@@H](n1ncc2cc(Cl)ccc21)[C@](O)(Cn1cncn1)c1ccc(F)cc1F | ≤ 0.015 | 0.031 (≈ 0.0768 µM) | 8 (≈ 19.8 µM) | 0.5 (≈ 1.24 µM) | 4 (≈ 9.91 µM) | ≤ 0.015 | 2 (≈ 4.95 µM) | 2 (≈ 4.95 µM) | 0.125 (≈ 0.31 µM) | 4 (≈ 9.91 µM) | 4 (≈ 9.91 µM) | – | –
6 | C[C@@H](n1ncc2cc([N+](=O)[O-])ccc21)[C@](O)(Cn1cncn1)c1ccc(F)cc1F | ≤ 0.015 | 0.063 (≈ 0.152 µM) | 2 (≈ 4.83 µM) | 0.031 (≈ 0.0748 µM) | 2 (≈ 4.83 µM) | ≤ 0.015 | 1 (≈ 2.41 µM) | 0.25 (≈ 0.603 µM) | 0.031 (≈ 0.0748 µM) | 4 (≈ 9.65 µM) | 1 (≈ 2.41 µM) | 12.4 | –
7 | C[C@@H](n1ncc2c([N+](=O)[O-])cccc21)[C@](O)(Cn1cncn1)c1ccc(F)cc1F | ≤ 0.015 | 0.031 (≈ 0.0748 µM) | 2 (≈ 4.83 µM) | ≤ 0.015 | 1 (≈ 2.41 µM) | ≤ 0.015 | 1 (≈ 2.41 µM) | 1 (≈ 2.41 µM) | 0.031 (≈ 0.0748 µM) | 2 (≈ 4.83 µM) | 2 (≈ 4.83 µM) | – | –
8 | C[C@@H](n1cc2c([N+](=O)[O-])cccc2n1)[C@](O)(Cn1cncn1)c1ccc(F)cc1F | ≤ 0.015 | 0.063 (≈ 0.152 µM) | 4 (≈ 9.65 µM) | 1 (≈ 2.41 µM) | 1 (≈ 2.41 µM) | 0.125 (≈ 0.302 µM) | 1 (≈ 2.41 µM) | 4 (≈ 9.65 µM) | 0.25 (≈ 0.603 µM) | > 8 | 2 (≈ 4.83 µM) | – | –
9 | C[C@@H](n1cnc2cc(Cl)ccc2c1=O)[C@](O)(Cn1cncn1)c1ccc(F)cc1F [ALBACONAZOLE] | ≤ 0.015 | ≤ 0.015 | 2 (≈ 4.63 µM) | 0.031 (≈ 0.0718 µM) | 1 (≈ 2.32 µM) | ≤ 0.015 | 0.5 (≈ 1.16 µM) | 0.25 (≈ 0.579 µM) | ≤ 0.015 | 8 (≈ 18.5 µM) | 0.5 (≈ 1.16 µM) | – | –
10 | C[C@@H]1[C@H](O)[C@@H](C)/C=C/C=C/C=C/C=C/C=C/C=C/C=C/[C@H](O[C@@H]2O[C@H](C)[C@@H](O)[C@H](N)[C@@H]2O)C[C@@H]2O[C@](O)(C[C@@H](O)C[C@@H](O)[C@H](O)CC[C@@H](O)C[C@@H](O)CC(=O)O[C@H]1C)C[C@H](O)[C@H]2C(=O)O [AMPHOTERICIN B] | – | – | 0.5 (≈ 0.541 µM) | – | 2 (≈ 2.16 µM) | – | 1 (≈ 1.08 µM) | – | – | – | 4 (≈ 4.33 µM) | – | –
11 | OC(Cn1cncn1)(Cn1cncn1)c1ccc(F)cc1F [FLUCONAZOLE] | 2 (≈ 6.53 µM) | 8 (≈ 26.1 µM) | > 128 | > 8 | > 128 | 8 (≈ 26.1 µM) | > 128 | > 8 | > 8 | > 8 | > 128 | – | –
12 | CC(=O)N1CCN(c2ccc(OCC3COC(Cn4ccnc4)(c4ccc(Cl)cc4Cl)O3)cc2)CC1 (centres undefined) [KETOCONAZOLE] | – | – | – | – | – | – | – | – | – | 4 (≈ 7.53 µM) | – | – | 51
13 | C[C@@H](c1nc(-c2ccc(C#N)cc2)cs1)[C@](O)(Cn1cncn1)c1ccc(F)cc1F [RAVUCONAZOLE] | ≤ 0.015 | ≤ 0.015 | 1 (≈ 2.29 µM) | ≤ 0.015 | 0.5 (≈ 1.14 µM) | ≤ 0.015 | 0.125 (≈ 0.286 µM) | 0.125 (≈ 0.286 µM) | ≤ 0.015 | 2 (≈ 4.57 µM) | 0.5 (≈ 1.14 µM) | – | –
14 | C[C@@H](c1ncncc1F)[C@](O)(Cn1cncn1)c1ccc(F)cc1F [VORICONAZOLE] | ≤ 0.015 | 0.125 (≈ 0.358 µM) | 1 (≈ 2.86 µM) | 0.25 (≈ 0.716 µM) | 1 (≈ 2.86 µM) | 0.063 (≈ 0.18 µM) | 0.25 (≈ 0.716 µM) | 1 (≈ 2.86 µM) | 0.25 (≈ 0.716 µM) | 4 (≈ 11.5 µM) | 0.5 (≈ 1.43 µM) | – | –
